{"data": "Published values of several laboratories", "medium": "plasma", "note": "Each line is one published result; the experiments were not run side by side."}
{"Compound": "CNCc1cc(-c2ccccc2F)n(S(=O)(=O)c2cccnc2)c1", "system": "Sprague-Dawley rat", "setting": "oral, 10 mg/kg", "measurement": "MRT(0-t)", "value": "2.43 h"}
{"Compound": "N#Cc1ccc(Nc2nc(N)cc(Oc3c(F)cc(-c4ccc(C#N)cc4)cc3F)n2)cc1", "system": "Sprague-Dawley rat", "setting": "oral, 5 mg/kg", "measurement": "MRT(0-inf)", "value": "6.48 h"}
{"Compound": "CCc1cc(C(=O)NC)c2nccc(N3CCc4c(cc(Cn5ccnc5)cc4-c4cn(C)nc4C(F)(F)F)C3=O)c2c1", "system": "male Sprague-Dawley rat", "setting": "oral, 100 mg/kg, single dose", "measurement": "MRT(0-inf)", "value": "3.8 h"}
{"Compound": "COc1nc(-c2cc(C)c(N[C@@H](C)c3cc(F)cc(F)c3)nn2)ccc1-n1cnc(C)c1", "system": "male Sprague-Dawley rat", "setting": "oral, 5 mg/kg, single dose", "measurement": "MRT(0-t)", "value": "6.87 h"}
{"Compound": "C#Cc1cccc(Nc2ncnc3cc(OCCOC)c(OCCOC)cc23)c1", "system": "male Sprague-Dawley rat", "setting": "oral, 12 mg/kg, single dose", "measurement": "MRT(0-t)", "value": "5.07 h"}
{"Compound": "O=C(Nc1cc(F)c(F)c(F)c1)c1ccc(F)c(S(=O)(=O)NCc2cccc(B(O)O)c2)c1", "system": "male Sprague-Dawley rat", "setting": "oral, 20 mg/kg", "measurement": "MRT(0-inf)", "value": "1.25 h"}
{"Compound": "CCOC(=O)[C@@]12C[C@@H]1[C@@H](n1ccc3c(NC)nc(C#Cc4ccc(Cl)s4)nc31)[C@H](O)[C@@H]2O", "system": "male Sprague-Dawley rat", "setting": "intravenous, 0.5 mg/kg", "measurement": "MRT(0-t)", "value": "1.29 h"}
{"Compound": "CCc1cc(OC)c2nccc(N3CCc4c(cc(Cn5ccnc5)cc4-c4cn(C)nc4C(F)(F)F)C3=O)c2c1", "system": "male Sprague-Dawley rat", "setting": "oral, 50 mg/kg", "measurement": "MRT(0-inf)", "value": "2.7 h"}
{"Compound": "CCc1nc(C(N)=O)c(Nc2ccc(N3CCC(N4CCN(C)CC4)CC3)c(OC)c2)nc1NC1CCOCC1", "system": "male Sprague-Dawley rat", "setting": "oral, 10 mg/kg", "measurement": "MRT(0-inf)", "value": "21.8 h"}
{"Compound": "Cc1nc(Nc2ncc(C(=O)Nc3c(C)cccc3Cl)s2)cc(N2CCN(CCO)CC2)n1", "system": "female Sprague-Dawley rat", "setting": "intravenous, 5 mg/kg", "measurement": "MRT", "value": "3.78 h"}
{"Compound": "Oc1c(Br)cc(Cl)c2cccnc12", "system": "Sprague-Dawley rat", "setting": "intravenous, 2 mg/kg", "measurement": "MRT", "value": "12.5 h"}
